Experimental data from ChEMBL document CHEMBL2057204, “Synthesis, biological evaluation, and molecular docking studies of N-((1,3-diphenyl-1H-pyrazol-4-yl)methyl)aniline derivatives as novel anticancer agents” (Bioorg Med Chem, 2012).

What was measured:
MCF7 = assay: Antiproliferative activity against human MCF7 cells after 48 hrs by MTT assay; format: functional, cell-based; details: MCF7, 48 h
Method in brief: (§1)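 Cells grown to log phase in RPMI 1640 with 10% FBS, diluted to 2 × 10⁴ cells/mL in complete medium and seeded into 96-well plates. Plates held 24 h at 37 °C, 5% CO₂ before compound exposure. After a 4 h incubation, absorbance read at 570 nm on a microplate reader. Three replicate wells per concentration; each assay run at least three times; IC₅₀ reported.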

B16-F10 = assay: Antiproliferative activity against mouse B16F10 cells after 48 hrs by MTT assay; format: functional, cell-based; details: B16-F10, 48 h; method in brief: as §1
[1] = biological target: Cyclin-dependent kinase 2/cyclin E1 (Homo sapiens, UniProt P24941); assay: Inhibition of CDK2/cyclin E; format: protein-complex assay

| IC50 (MCF7) [µM] | IC50 (B16-F10) [µM] | IC50 [1] [µM] | SMILES |
| --- | --- | --- | --- |
| 2.62 | 3.01 | 1.85 | Clc1ccc(-c2nn(-c3ccccc3)cc2CNc2ccc(Br)cc2)cc1 |
| 6.25 | 7.18 | 4.28 | COc1ccc(-c2nn(-c3ccccc3)cc2CNc2ccc(Cl)cc2)cc1 |
| 4.15 | 4.29 | 2.56 | Clc1ccc(NCc2cn(-c3ccccc3)nc2-c2ccc(Br)cc2)cc1 |
| 1.88 | 2.12 | 0.98 | Fc1ccc(NCc2cn(-c3ccccc3)nc2-c2ccc(Cl)cc2)cc1 |
| 3.11 | 3.48 | 2.08 | Cc1ccc(NCc2cn(-c3ccccc3)nc2-c2ccc(Cl)cc2)cc1 |
| 6.89 | 6.76 | 4.15 | Cc1ccc(-c2nn(-c3ccccc3)cc2CNc2ccc(Br)cc2)cc1 |
| 6.02 | 6.01 | 3.89 | Cc1ccc(-c2nn(-c3ccccc3)cc2CNc2ccc(Cl)cc2)cc1 |
| 2.28 | 2.45 | 1.18 | Clc1ccc(NCc2cn(-c3ccccc3)nc2-c2ccc(Cl)cc2)cc1 |

Second part, the molecule before the results:

| SMILES | IC50 (MCF7) [µM] | IC50 (B16-F10) [µM] | IC50 [1] [µM] |
| --- | --- | --- | --- |
| Cc1ccc(NCc2cn(-c3ccccc3)nc2-c2ccc(Br)cc2)cc1 | 5.38 | 5.98 | 3.02 |
| Fc1ccc(NCc2cn(-c3ccccc3)nc2-c2ccc(Br)cc2)cc1 | 3.96 | 4.18 | 2.36 |
| Brc1ccc(NCc2cn(-c3ccccc3)nc2-c2ccc(Br)cc2)cc1 | 5 | 5.27 | 2.78 |
| Cn1cnc2c(NCc3ccccc3)nc(NCCO)nc21 [OLOMOUCINE] | 130 | 105 |  |
| COc1ccc(-c2nn(-c3ccccc3)cc2CNc2ccc(Br)cc2)cc1 | 7.02 | 8.06 | 4.96 |
| Cc1ccc(-c2nn(-c3ccccc3)cc2CNc2ccc(F)cc2)cc1 | 5.88 | 5.67 | 3.6 |
| Cc1ccc(NCc2cn(-c3ccccc3)nc2-c2ccc(C)cc2)cc1 | 7.26 | 7.38 | 4.55 |
| COc1ccc(-c2nn(-c3ccccc3)cc2CNc2ccc(C)cc2)cc1 | 8.16 | 8.38 | 5.06 |
| COc1ccc(-c2nn(-c3ccccc3)cc2CNc2ccc(F)cc2)cc1 | 5.98 | 6.58 | 4.02 |
